From article PMC6675461 (Bioorganic & medicinal chemistry, 2009)

How the values were obtained:
LPA3 = biological target: T1, LPA3 (Homo sapiens, UniProt Q9UBY5); experiment: FLIPR intracellular calcium mobilization assay, LPA3-transfected Chem-1 cells; type: cell-based
T1 sequence (Q9UBY5 1-353): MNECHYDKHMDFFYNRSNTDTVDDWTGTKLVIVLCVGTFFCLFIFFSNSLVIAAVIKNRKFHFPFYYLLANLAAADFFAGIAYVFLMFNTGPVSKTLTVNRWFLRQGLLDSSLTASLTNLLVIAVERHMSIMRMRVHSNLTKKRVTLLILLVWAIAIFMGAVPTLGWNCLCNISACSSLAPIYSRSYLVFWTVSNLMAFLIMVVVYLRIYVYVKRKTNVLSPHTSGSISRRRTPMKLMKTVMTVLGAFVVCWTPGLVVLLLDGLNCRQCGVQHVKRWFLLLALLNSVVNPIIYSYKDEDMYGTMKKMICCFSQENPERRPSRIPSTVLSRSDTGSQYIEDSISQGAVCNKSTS

PC-3 cells = experiment: SRB antiproliferative assay, PC-3 prostate cancer cells; type: cell-based, human; conditions: Homo sapiens, PC-3, 96 h, read-out: IC50 ± SEM PC-3
A375 cells [1] = experiment: Flow cytometric cell cycle analysis, A375; type: cell-based, human; conditions: A375, tested 1, 5, 10, 20 μM, 48 h
[2] = test system: three melanoma cell lines (B16-F1, A375, WM-164); experiment: SRB assay, average over melanoma cell lines and selectivity vs fibroblast; type: cell-based, human, mouse; conditions: Fibroblast, read-out: Aver. (average IC50 of three melanoma cells IC50s)
RH7777 cells = experiment: SRB assay, RH7777 control cells; type: cell-based; conditions: Homo sapiens, RH7777, 96 h, read-out: IC50 ± SEM RH7777
Outline: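 PC-3 cells were grown in RPMI1640 with 10% FBS, and RH7777 cells in DMEM with 10% FBS, both at 37 °C, 5% CO2. Cells were fixed with 10% TCA, stained with 0.4% SRB and read at 540 nm. IC50 came from nonlinear regression of % survival versus concentration.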

LNCaP cells [3] = experiment: Flow cytometric cell cycle analysis, LNCaP; type: cell-based, human; conditions: tested 1, 5, 10, 20 μM, 48 h
LNCaP cells [4] = experiment: SRB antiproliferative assay, LNCaP prostate cancer cells; type: cell-based, human; conditions: Homo sapiens, LNCaP, 96 h, read-out: IC50 ± SEM LNCaP
Outline: (§1)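 Prostate cancer cells were grown in RPMI1640 with 10% FBS at 37 °C, 5% CO2. Cells were fixed with 10% TCA and stained with 0.4% SRB, and absorbance was read at 540 nm. IC50 came from nonlinear regression of % survival versus concentration.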

PPC-1 cells = experiment: SRB antiproliferative assay, PPC-1 prostate cancer cells; type: cell-based, human; conditions: Homo sapiens, PPC-1, 96 h, read-out: IC50 ± SEM PPC-1
Outline: as §1

LPA5 = LPA5 (Homo sapiens, UniProt Q9H1C0); experiment: FLIPR intracellular calcium mobilization assay, LPA5-transfected Chem-1 cells; type: cell-based
LPA1 = LPA1 (Homo sapiens, UniProt Q92633); experiment: FLIPR intracellular calcium mobilization assay, LPA1-transfected Chem-1 cells; type: cell-based
DU 145 cells = experiment: SRB antiproliferative assay, DU 145 prostate cancer cells; type: cell-based, human; conditions: Homo sapiens, DU-145, 96 h, read-out: IC50 ± SEM DU 145
Outline: as §1

A375 cells [5] = experiment: Melanoma colony-formation assay; type: cell-based, human; conditions: 14 days
Outline: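 A375 cells were plated at colony-forming density (2000 per well) in DMEM with FBS and antibiotic-antimycotic at 37 °C, 5% CO2. Test compound was added at 2, […], with matching DMSO dilution as vehicle control. After 14 days' growth, colonies were stained with 0.1% […] for 30 min, rinsed and counted with an automated colony counter.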

[6] = against oleoyl-LPA at EC80, top concentration 10 μM
[7] = top concentration 10 μM, 15% activation of oleoyl-LPA Emax = agonist

Chain of LPA5 (Q9H1C0 whole entry, species assumed): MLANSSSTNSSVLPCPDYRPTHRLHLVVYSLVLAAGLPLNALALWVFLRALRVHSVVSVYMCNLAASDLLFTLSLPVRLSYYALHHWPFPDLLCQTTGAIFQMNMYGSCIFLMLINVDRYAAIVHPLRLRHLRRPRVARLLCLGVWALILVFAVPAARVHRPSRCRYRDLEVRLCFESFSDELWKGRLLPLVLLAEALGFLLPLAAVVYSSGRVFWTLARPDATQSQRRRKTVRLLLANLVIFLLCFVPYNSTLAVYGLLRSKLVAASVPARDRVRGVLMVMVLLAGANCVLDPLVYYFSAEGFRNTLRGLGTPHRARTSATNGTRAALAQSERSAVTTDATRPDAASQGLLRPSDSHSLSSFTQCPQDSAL
Chain of LPA1 (Q92633 whole entry, species assumed): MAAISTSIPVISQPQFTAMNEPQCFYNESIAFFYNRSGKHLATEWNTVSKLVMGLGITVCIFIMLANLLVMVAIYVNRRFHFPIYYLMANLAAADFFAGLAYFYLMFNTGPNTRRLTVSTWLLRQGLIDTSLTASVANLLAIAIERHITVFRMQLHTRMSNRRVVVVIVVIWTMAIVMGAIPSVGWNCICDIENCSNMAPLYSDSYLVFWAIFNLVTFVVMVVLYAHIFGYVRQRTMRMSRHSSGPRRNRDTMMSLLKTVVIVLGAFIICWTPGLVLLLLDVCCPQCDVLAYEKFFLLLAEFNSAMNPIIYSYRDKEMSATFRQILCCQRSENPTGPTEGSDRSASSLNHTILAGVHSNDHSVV

For `CCCCCCCCCCCCCCCCNC(=O)[C@@H]1CSC(c2cc(OC)c(OC)c(OC)c2)N1` (mixture of isomers) [Compound 3ad, (2RS,4R)-2-(3,4,5-Trimethoxy-phenyl)-thiazolidine-4-carboxylic acid hexadecylamide], the “antagonist activity on LPA3, in words” value (LPA3; [6]) was “did not exhibit any dose-dependent antagonist activity”, the “agonist activity on LPA3, in words” value (LPA3; [7]) was “did not exhibit any dose-dependent agonist activity” and the IC50 (PC-3 cells) was 1800 ± 100 nM. The “concentration at which accumulation of cells in sub-G1 phase became apparent” value (A375 cells [1]) was 5 µM, the IC50 [2] was 1200 nM and the IC50 (RH7777 cells) was 7200 ± 100 nM. For the same compound, the “concentration at which accumulation of cells in sub-G1 phase became apparent” value (LNCaP cells [3]) was 5 µM, the IC50 (LNCaP cells [4]) was 800 ± 100 nM and the IC50 (PPC-1 cells) was 400 ± 100 nM. For the same compound, the “antagonist activity on LPA5, in words” value (LPA5; [6]) was “did not exhibit any dose-dependent antagonist activity”, the “agonist activity on LPA5, in words” value (LPA5; [7]) was “did not exhibit any dose-dependent agonist activity” and the “antagonist activity on LPA1, in words” value (LPA1; [6]) was “did not exhibit any dose-dependent antagonist activity”. For the same compound, the “agonist activity on LPA1, in words” value (LPA1; [7]) was “did not exhibit any dose-dependent agonist activity”, the IC50 (DU 145 cells) was 1700 ± 100 nM and the “inhibition of A375 colony formation” value (A375 cells [5]; 2 μM) was “effectively inhibit”. The “inhibition of A375 colony formation” value (A375 cells [5]; 20 μM) was “almost completely inhibited” and the “inhibition of A375 colony formation” value (A375 cells [5]; 100 μM) was “completely inhibited”.
